# Most compounds without a hit are left out; they make up all but 1.7% or so of the library.
# T cell HTS: modulates CD8 T cell binding to vesicles; AID 2052; response (vesicle binding), % at 7 µM; 2C CD8+ T cell-vesicle binding, flow cytometry; hits give low values; actives 0.068% (n = 330,000);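 active = response, share of CD8 T cells binding vesicles, and their 90th percentile fluorescence all below set limits, cut at about 80% in these data, passing the limit was not always enough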;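 note: values below 100% mean blocked vesicle binding to the CD8+ T cells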
#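 Test system: purified 2C TCR transgenic mouse naive CD8+ T cells. Probe or stimulus: QL9-peptide-loaded Drosophila micro-vesicles bearing Ld, ICAM-1 and B7-1. Incubation: binding step 1.5 h, 37 °C, antibody labelling 20 min, ice. Measured by: flow cytometry of vesicle-bound cells.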
# Vif imaging: HIV Vif inhibition | HEK293T cells, Vif self-association by quenched fluorescence, imaging, 24 h | inhibition, % at 7.49 µM | actives 0.35% (n = 340,000) | AID 602346; in the data active = inhibition above about 50%, passing the limit was not always enough; inconclusive = no clear call, values can overlap the other calls; inactive = below about 31%
# Myeloid diff MLP: compounds promoting myeloid differentiation | ER-HoxA9 myeloid progenitors, lysozyme-GFP differentiation, flow cytometry | calls only at 10 µM | actives 1% (n = 360,000) | AID 624256;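 active = normalized GFP-positive differentiation at or above the plate's own cutoff, the solvent-only control mean plus 3 SD; inconclusive = no clear call, values can overlap the other calls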;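 note: cells exposed to compound for four days before flow analysis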
# Pemphigus Ab inh: blocks pemphigus antibody binding to human desmoglein-3; P32926; DSG3-coupled beads, scFv-anti-DSG3-GFP binding, flow cytometry; hits give low values; binding (percent of control), % at 10 µM; actives 0.48% (n = 310,000);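 active = binding more than 3 SD below its plate's average and above zero; inconclusive = below that plate limit but binding exactly zero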;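 note: hits lower antibody fragment binding to DSG3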
# A number is an active result; - = inactive; ? = inconclusive; . = not tested or not shown; + = active, no number.
SMILES,T cell HTS,Vif imaging,Myeloid diff MLP,Pemphigus Ab inh
Cc1ccc(C)c(-n2nnc3ccccc3c2=O)c1,.,-,-,-
CCC(C)NCC(=O)Nc1ccc(-c2nc3cc(NC(=O)CNC(C)CC)ccc3o2)cc1 (stereo unspecified),-,-,+,.
Cc1nn(C2CC(O)C(O)C(CO)O2)c(=O)[nH]c1=O (stereo unspecified),.,-,-,-
COc1ccccc1OCCCC(=O)NCc1ccco1,-,59,-,-
O=C(COC(=O)CNC(=O)c1ccc(Cl)cc1Cl)NC1CCCCCCC1,-,-,-,-
COc1cc(C2C3=C(CC(c4ccco4)CC3=O)Nc3ccccc3N2C(C)=O)cc(OC)c1OC (stereo unspecified),-,-,-,-
O=C(NCc1ccccn1)[C@@H]1CCCN1C(=O)[C@@H]1CCCN1C(=O)c1cccc2ccccc12,.,.,-,.
N#CC(C(=O)NCCc1ccccc1)c1nc2ccccc2nc1N1CCOCC1 (stereo unspecified),-,64.0,-,-
O=C(Nc1cccc(OC(F)(F)F)c1)C1Cc2c(-c3ccc4c(c3)OCO4)ccnc2O1 (stereo unspecified),.,-,-,.
Cc1ccc(S(=O)(=O)N2CCCN(c3nc4cc(C)ccc4cc3C#N)CC2)cc1,-,-,+,-
Cc1[nH]c2ccccc2c1C(=O)C(C)OC(=O)c1ccc(NC(=O)CC#N)cc1 (stereo unspecified),-,-,+,-
O=C(Cn1cc(COc2c(F)c(F)c(Br)c(F)c2F)nn1)c1ccc(O)cc1,.,-,-,-
CCCn1c(SCC(=O)c2c[nH]c3ccccc23)nnc1-c1ccncc1,-,-,+,-
COc1ccc(NC(=O)CSc2nc(C3CC3)nc3ccccc23)cc1,-,-,+,-
Cc1ccc(-n2cc3c(-c4cccc(Br)c4)nnc(C)c3n2)cc1,-,-,+,-
COc1ccccc1-c1cn(CC[C@@H]2CC[C@H](NC(=O)C3CCC3)[C@@H](CO)O2)nn1,.,.,-,.
CCOC(=O)C1=C(C)NC(=O)NC1c1cc(Br)c(O)c(OC)c1 (stereo unspecified),-,.,-,76
CN1/C(=C\C(=S)NC(=O)c2cccc(Br)c2)C(C)(C)c2ccccc21,-,-,+,-
CSc1ncnc2c1ncn2CCCN1CCN(c2ccccn2)CC1,.,.,-,-
N#Cc1ccc(CSc2nnc(-c3ccccc3)n2Cc2ccco2)cc1,.,-,+,-
O=C(Nc1ccc(Oc2ccccc2)cc1)c1ccc(Cn2c(=O)[nH]c3ccsc3c2=O)cc1,-,-,-,51
Cc1ccc2oc(-c3ccc(NC(=O)CC(C)C)cc3)nc2c1,-,-,-,-15.2
Cc1nnc(NC(=O)CCCN2C(=O)c3ccccc3C2=O)s1,-,-,-,-
O=C(C(=O)N1CCC(c2ccccc2)CC1)c1ccc(F)c(F)c1,.,.,-,.
C[C@@H]1[C@@H](Sc2ccccc2)CC(=O)O[C@@H]1c1ccc(-c2ccccc2)cc1,-,-,?,-
SMILES,T cell HTS,Vif imaging,Myeloid diff MLP,Pemphigus Ab inh
COc1ccc(C(=O)NC2CCCCCC2)cc1S(=O)(=O)N1CCCC1,-,-,-,-
CC(C(=O)Nc1ccc(F)cc1Cl)N1CCN(S(=O)(=O)c2cccs2)CC1 (stereo unspecified),-,-,-,-
CCc1nc2c(OCc3ccccc3C)cccn2c1N(C)C(=O)c1ccco1,.,-,-,.
N#Cc1c(-c2ccccc2F)cc(C2CC2)nc1SCC(=O)c1cccs1,-,-,+,-
Cc1ccc(-c2c[n+]3c(n2-c2ccccc2)CCC3)cc1,-,-,?,.
O=C(Cn1sc2ccccc2c1=O)Nc1ccc(Cl)cc1,.,-,-,72
CCO[C@@H]1OC(C(=O)N2CCOCC2)=C[C@H](C2CCCCC2)[C@H]1CCCO,-,-,+,-
CCOC(=O)c1sc2ncc([N+](=O)[O-])cc2c1N,-,-,-,-
Nc1[nH]c(C(=O)c2ccccc2)c(-c2cccnc2)c1C(=O)NCCc1ccc(Cl)cc1Cl,.,.,-,.
O=C(/C=C/c1ccc([N+](=O)[O-])cc1)OCC(=O)N1CCCC1,-,-,-,77
COc1ccc(-n2c(NC(=O)c3ccco3)c(C#N)c3nc4ccccc4nc32)cc1,-,-,+,-
CN(C)CCCNC(=O)/C(=C\c1ccc(-c2ccc(Br)cc2)o1)NC(=O)c1ccccc1,-,-,+,-
COc1ccc(Br)c(Cn2c(C)c(C(=O)NCc3ccccc3C(F)(F)F)sc2=O)c1,.,-,-,.
COc1ccc(-c2cnc3c(NC(C)=O)cc(-c4ccsc4)cn23)cc1OC,.,-,+,.
CCOc1ccc(N(Cc2ccc(OC)cc2)C(=O)c2ccco2)cc1,-,-,-,-
CCN(CC)S(=O)(=O)c1ccc(N2CCCCC2)c(NC(=O)/C(C#N)=C/c2ccc(OC)cc2)c1,-,-,+,-
CC1(O)CC(C)(C)C(C#N)C(=O)N1 (stereo unspecified),.,-,-,-
Nc1c(C(=O)Nc2ccc(F)cc2)nnn1-c1cccc(C(F)(F)F)c1,-,-,-,-
O=C(Nc1ncnc2c1ncn2[C@@H]1O[C@H](/C=C/C(=O)N2CCN(c3ccc(F)cc3)CC2)[C@@H](O)[C@H]1O)c1ccccc1,.,-,-,.
COc1cccc(OCc2cc(C(=O)N(C)C3CC(C)(C)NC(C)(C)C3)no2)c1,-,-,-,-
CC(C)OCCCN(C)C1CCN(S(=O)(=O)c2csc(C(N)=O)c2)CC1,-,-,-,-
CC(=O)NC(CCC(=O)O)C(=O)O (stereo unspecified),.,-,-,.
CCOc1ccc(CCNC(=O)CN2C(=O)NC(CCSC)C2=O)cc1OCC (stereo unspecified),-,-,+,-
Cc1c(C(=O)OC(C)C)[nH]c2c1C(=O)CCC2,-,-,-,-
COc1ccc(Nc2nc(C)cc(C)c2C#N)cc1OC,-,-,-,12
SMILES,T cell HTS,Vif imaging,Myeloid diff MLP,Pemphigus Ab inh
CCOC(=O)Cc1nn2c(=O)cc(C)nc2s1,-,-,+,.
COc1cc(-c2cnc3c(NC=O)cc(-c4cccc(NC(C)=O)c4)cn23)cc(OC)c1OC,.,73,?,.
Cc1nc(SCc2nc3c([N+](=O)[O-])cccc3[nH]2)c2oc3ccccc3c2n1,-,-,-,32
O=C1/C(=C/c2ccc(O)c(O)c2)SC(=S)N1Nc1ccccc1,.,-,+,-
CC(C)=C1SC(N2CCCCC2)=NC1=O,-,-,-,-
CCN1CCN(c2nc3ccccc3nc2C(C#N)S(=O)(=O)c2ccc(C)cc2)CC1 (stereo unspecified),-,-,-,-
CC(=O)N1C2=CCCC3CCCCC23c2ccccc21 (stereo unspecified),.,-,+,-
CN(C(=O)c1cccc(NC(=O)Cc2ccc(NC(=O)C3CCCN(S(=O)(=O)c4cccc([N+](=O)[O-])c4)C3)cc2)c1)C1CCC1 (stereo unspecified),.,-,-,-
Cc1ccc2c(c1)N(CC(=O)N1CCCCCC1)C(=O)C(C)O2 (stereo unspecified),-,69,-,-

# Source: PubChem BioAssay (several laboratories)
